# Measured values from ChEMBL document CHEMBL1131326, “Design, synthesis, and antiviral evaluations of 1-(substituted benzyl)-2-substituted-5,6-dichlorobenzimidazoles as nonnucleoside analogues of 2,5,6-trichloro-1-(beta-D-ribofuranosyl)benzimidazole” (J Med Chem, 1998).
# Key:
# KB = test: Inhibition of KB cell growth determined by quadruplicate assays; format: functional, cell-based; conditions: Homo sapiens
# How it was run: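 KB cells seeded at 3000-5000/well, overnight at 37 °C, then compound in quadruplicate at six to eight concentrations for 48 h (about two doublings) in CO₂. Cells fixed in 95% ethanol, stained with 0.1% crystal violet, dye eluted with acidified ethanol and read at 570 nm; IC50 by regression vs log concentration.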
# Human alphaherpesvirus 1 = test: Antiviral activity against herpes simplex virus type-1 (HSV-1); format: functional, organism-based
# How it was run: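 BSC-1 cells (10 000/well, MEM(E) + 10% calf serum) incubated overnight, then given drug in quadruplicate plus HSV-1 KOS at 100 pfu/well; 3 days at 37 °C. ELISA with HRP-conjugated rabbit anti-HSV-1 antibody, TMB substrate, stopped with H₂SO₄, absorbance at 450 and 570 nm; IC50 by regression of % absorbance reduction vs log concentration.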
# [1] = tested on: Human immunodeficiency virus 1; test: Activity against HIV-1 by syncytial plaque assay performed in duplicate using CEM-SS cells; format: functional, organism-based; conditions: Human immunodeficiency virus 1, CEM-SS
# How it was run: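 Syncytial plaque assay: poly-L-lysine-adherent CEM-SS cells infected with HIV-1 strain IIIB with or without compound at selected concentrations; syncytial plaques counted at 30-fold magnification 7 days postinfection; duplicate. IC50 from linear regression of percent inhibition against log concentration.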
# CEM-SS = test: Cytotoxicity against CEM-SS cells in terms of incorporation of [3H]dThd; format: functional, cell-based; conditions: Homo sapiens
# How it was run: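 DNA synthesis in CEM-SS cells measured as uptake of [³H]dThd into total acid-precipitable material; results averaged from duplicate experiments.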
# Human betaherpesvirus 5 = test: Antiviral activity against human cytomegalovirus (HCMV) by plaque reduction assay; format: functional, organism-based
# How it was run: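 HFF monolayers infected with about 100 pfu/cm² of HCMV Towne (isolate Po); after adsorption, compound in growth medium added to duplicate wells at four to eight concentrations.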
# HFF = test: Visual cytotoxicity scored on HFF cells at a time of HCMV plaque enumeration; format: functional, cell-based; conditions: Homo sapiens
# How it was run: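 Cytotoxicity in stationary HFF cells scored by microscopic inspection of cells not affected by virus, at time of HCMV plaque enumeration, in the plaque-assay plates.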
# [2] = tested on: Human immunodeficiency virus 2; test: Compound was tested for antiviral activity against HIV-2; format: functional, organism-based
# [3] = Compound was tested for antiviral activity against HIV-1 resistant to TIBO A-17; format: functional, Human immunodeficiency virus 1
# How it was run: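 Syncytial plaque assay in duplicate sets on CEM-SS cells made adherent with poly-L-lysine. Virus was the A17 HIV-1 variant, resistant to nonnucleoside RT inhibitors including TIBO, or HIV-2, both from the AIDS Research and Reference Program. Infection was in the presence or absence of compound; syncytial plaques were counted at 30-fold magnification 7 days postinfection. IC50 came from linear regression of percent inhibition against log concentration.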
IC50 (KB) [µM],IC50 (Human alphaherpesvirus 1) [µM],IC50 [1] [µM],IC50 (Human betaherpesvirus 5) [µM],Structure (SMILES),IC50 (CEM-SS) [µM],IC50 (HFF) [µM],IC50 [2] [µM],IC50 [3] [µM]
> 100,> 100,> 100,> 100,FC(F)(F)c1cccc(Cn2c(Cl)nc3cc(Cl)c(Cl)cc32)c1,> 100,> 100,,
,,1.8,32,Nc1nc2cc(Cl)c(Cl)cc2n1Cc1ccc(C(F)(F)F)cc1,20,32,,
> 100,,,,OC[C@H]1O[C@H](n2c(Br)nc3cc(Cl)c(Cl)cc32)[C@@H](O)[C@H]1O,,,,
50,60,10,22,CC(C)(C)c1ccc(Cn2c(N)nc3cc(Cl)c(Cl)cc32)cc1,27,32,,
,,30,> 100,Fc1ccc(Cn2c(Br)nc3cc(Cl)c(Cl)cc32)cc1,> 100,> 100,,
45,50,,22,CC(C)Nc1nc2cc(Cl)c(Cl)cc2n1Cc1ccccc1,,22,,
,,12,> 100,FC(F)(F)c1cccc(Cn2c(Br)nc3cc(Cl)c(Cl)cc32)c1,> 100,> 100,,
45,> 100,10,> 100,Nc1nc2cc(Cl)c(Cl)cc2n1Cc1ccc(Cl)cc1,32,> 100,,
183,> 100,7.8,> 100,O=[N+]([O-])c1ccc(Cn2c(Cl)nc3cc(Cl)c(Cl)cc32)cc1,51,> 100,,
> 100,> 100,,> 100,Clc1cc2nc(Cl)n(Cc3ccccc3)c2cc1Cl,,> 100,,
> 100,> 100,27,> 100,Clc1cc2nc(Br)n(Cc3ccccc3)c2cc1Cl,> 100,> 100,,
70,65,5.9,> 100,FC(F)(F)c1cc(Cn2c(Br)nc3cc(Cl)c(Cl)cc32)cc(C(F)(F)F)c1,> 100,> 100,,
35,50,> 6,40,Nc1nc2cc(Cl)c(Cl)cc2n1Cc1ccc(Cl)c(Cl)c1,30,32,,
> 100,> 100,> 100,> 100,FC(F)(F)c1ccc(Cn2c(Br)nc3cc(Cl)c(Cl)cc32)cc1,> 100,> 100,,
,> 100,100,> 100,Clc1cccc(Cn2c(Cl)nc3cc(Cl)c(Cl)cc32)c1,> 100,> 100,,
65,> 100,21,> 100,Nc1nc2cc(Cl)c(Cl)cc2n1Cc1cccc([N+](=O)[O-])c1,47,> 100,,
,,100,> 100,CC(C)(C)c1ccc(Cn2c(Br)nc3cc(Cl)c(Cl)cc32)cc1,> 100,> 100,,
> 100,> 100,> 100,> 100,FC(F)(F)c1ccc(Cn2c(Cl)nc3cc(Cl)c(Cl)cc32)cc1,> 100,> 100,,
,> 100,6,32,Nc1nc2cc(Cl)c(Cl)cc2n1Cc1ccccc1Cl,36,32,,
65,80,12,> 100,Cc1cccc(Cn2c(N)nc3cc(Cl)c(Cl)cc32)c1,48,> 100,,
35,> 100,21,> 100,Nc1nc2cc(Cl)c(Cl)cc2n1Cc1ccc([N+](=O)[O-])cc1,32,> 100,,

IC50 (KB) [µM],IC50 (Human alphaherpesvirus 1) [µM],IC50 [1] [µM],IC50 (Human betaherpesvirus 5) [µM],Structure (SMILES),IC50 (CEM-SS) [µM],IC50 (HFF) [µM],IC50 [2] [µM],IC50 [3] [µM]
55,> 100,6,> 100,COc1ccc(Cn2c(Br)nc3cc(Cl)c(Cl)cc32)cc1,60,> 100,,
,60,> 6,32,Nc1nc2cc(Cl)c(Cl)cc2n1Cc1cc(C(F)(F)F)cc(C(F)(F)F)c1,34,32,,
70,70,32,12,Nc1nc2cc(Cl)c(Cl)cc2n1Cc1ccc(F)cc1,30,37,,
45,60,> 10,32,Nc1nc2cc(Cl)c(Cl)cc2n1Cc1cccc(C(F)(F)F)c1,17,32,,
> 100,> 100,> 100,> 100,Clc1ccc(Cn2c(Cl)nc3cc(Cl)c(Cl)cc32)cc1Cl,> 100,> 100,,
65,70,> 30,> 100,Nc1nc2cc(Cl)c(Cl)cc2n1Cc1cccc(Cl)c1,37,> 100,,
> 100,> 100,> 100,> 100,Cc1ccc(Cn2c(Br)nc3cc(Cl)c(Cl)cc32)cc1,> 100,> 100,,
78,> 100,15,> 10,Clc1cc2nc(Br)n(Cc3ccccc3Cl)c2cc1Cl,74,> 10,,
170,152,,37,Nc1nc2cc(Cl)c(Cl)cc2n1Cc1ccccc1,,58,,
239,> 100,20,> 100,O=[N+]([O-])c1cccc(Cn2c(Cl)nc3cc(Cl)c(Cl)cc32)c1,> 100,> 100,,
> 100,> 100,> 100,> 100,CC(C)(C)c1ccc(Cn2c(Cl)nc3cc(Cl)c(Cl)cc32)cc1,> 100,> 100,,
,,,> 100,Clc1cc2nc(Cl)n(CCc3ccccc3)c2cc1Cl,,> 100,,
> 100,> 100,,> 100,Clc1cc2nc(Br)n(CCc3ccccc3)c2cc1Cl,,> 100,,
> 100,> 100,> 100,> 100,Clc1ccc(Cn2c(Br)nc3cc(Cl)c(Cl)cc32)cc1Cl,> 100,> 100,,
> 100,> 100,33,> 100,Cc1ccc(Cn2c(Cl)nc3cc(Cl)c(Cl)cc32)cc1,> 100,32,,
50,80,20,30,Cc1ccc(Cn2c(N)nc3cc(Cl)c(Cl)cc32)cc1,40,32,,
> 100,> 100,26,> 100,COc1ccc(Cn2c(Cl)nc3cc(Cl)c(Cl)cc32)cc1,> 100,> 100,,
> 100,70,> 100,> 100,Clc1cccc(Cn2c(Br)nc3cc(Cl)c(Cl)cc32)c1,> 100,> 100,,
> 100,> 100,> 100,> 100,FC(F)(F)c1cc(Cn2c(Cl)nc3cc(Cl)c(Cl)cc32)cc(C(F)(F)F)c1,> 100,> 100,,
> 100,> 100,> 100,> 100,Clc1ccc(Cn2c(Br)nc3cc(Cl)c(Cl)cc32)cc1,> 100,> 100,,
45,> 100,12,> 100,COc1ccc(Cn2c(N)nc3cc(Cl)c(Cl)cc32)cc1,27,> 100,,

Structure (SMILES),IC50 (KB) [µM],IC50 (Human alphaherpesvirus 1) [µM],IC50 [1] [µM],IC50 (Human betaherpesvirus 5) [µM],IC50 (CEM-SS) [µM],IC50 (HFF) [µM],IC50 [2] [µM],IC50 [3] [µM]
Clc1cc2nc(Cl)n(Cc3ccccc3Cl)c2cc1Cl,156,> 100,15,30,70,> 100,> 30,13
